Results: ChEMBL document CHEMBL1275425, “Mechanism of inhibition of human immunodeficiency virus type 1 reverse transcriptase by a stavudine analogue, 4'-ethynyl stavudine triphosphate” (Antimicrob Agents Chemother, 2008)

Experiments:
[1] = target: T1, Human immunodeficiency virus type 1 reverse transcriptase (Human immunodeficiency virus 1, UniProt Q72547); assay: Inhibition of RNA-dependent DNA polymerase activity of HIV 1 reverse transcriptase assessed as incorporation of 4-EdTMP by burst assay using RNA/DNA Primer/Template combination
How it was run: (§1)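 Rapid chemical quench-flow at 25°C in 50 mM Tris-HCl pH 7.8, 50 mM NaCl. Wt or M184V HIV-1 RT (100 nM final) was preincubated with 5′-32P-labelled primer/template (300 nM final; DNA/DNA or DNA/RNA). It was mixed with buffer containing 20 mM MgSO4 (pre-mixing) and 2 mM nucleotide triphosphate (pre-mixing). Reactions were quenched at set times with 0.5 M EDTA and products resolved by urea-PAGE with phosphorimaging. Data were fitted to the burst equation.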

[2] = target: T2, Human immunodeficiency virus type 1 reverse transcriptase (Human immunodeficiency virus 1, UniProt Q72547, M184V); assay: Inhibition of DNA-dependent DNA polymerase activity of HIV 1 reverse transcriptase M184V mutant assessed as incorporation of 4-EdTMP by burst assay using DNA/DNA Primer/Template combination
[3] = target: T1, Human immunodeficiency virus type 1 reverse transcriptase; assay: Inhibition of DNA-dependent DNA polymerase activity of HIV 1 reverse transcriptase assessed as incorporation of 4-EdTMP by burst assay using DNA/DNA Primer/Template combination; how it was run: as §1
[4] = test system: Human immunodeficiency virus type 1 reverse transcriptase (Human immunodeficiency virus 1), Q72547 [M184V]; assay: Activity of DNA-dependent DNA polymerase activity of HIV 1 reverse transcriptase M184V mutant assessed as incorporation of 4-EdTMP by burst assay using DNA/DNA Primer/Template combination
How it was run: (§2)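 Purified HIV-1 RT (wild type or M184V built by site-directed mutagenesis) was preincubated with a 5′-32P-labeled primer annealed to a DNA or RNA template. It was rapidly mixed in a quench-flow at 25°C in 50 mM Tris-HCl pH 7.8 with 50 mM NaCl and MgSO4. Final: 300 nM P/T, 100 nM enzyme, 1 mM nucleotide. Reactions were EDTA-quenched at set times, run on urea-PAGE and phosphorimaged, then fitted to the burst equation.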

[5] = target: Human immunodeficiency virus type 1 reverse transcriptase (Human immunodeficiency virus 1) (UniProt Q72547); assay: Activity of DNA-dependent DNA polymerase activity of HIV 1 reverse transcriptase assessed as incorporation of 4-EdTMP by burst assay using DNA/DNA Primer/Template combination; how it was run: as §2
[6] = test system: Human immunodeficiency virus type 1 reverse transcriptase (Human immunodeficiency virus 1), Q72547 [M184V]; assay: Activity of RNA-dependent DNA polymerase activity of HIV 1 reverse transcriptase M184V mutant assessed as incorporation of 4-EdTMP by burst assay using RNA/DNA Primer/Template combination; how it was run: as §2
[7] = target: Human immunodeficiency virus type 1 reverse transcriptase (Human immunodeficiency virus 1) (UniProt Q72547); assay: Activity of RNA-dependent DNA polymerase activity of HIV 1 reverse transcriptase assessed as incorporation of 4-EdTMP by burst assay using RNA/DNA Primer/Template combination; how it was run: as §2
[8] = test system: Human immunodeficiency virus type 1 reverse transcriptase (Human immunodeficiency virus 1), Q72547 [M184V]; assay: Ratio of Kpol/Kd for DNA-dependent DNA polymerase activity of HIV 1 reverse transcriptase M184V mutant assessed as incorporation of 4-EdTMP by burst assay using DNA/DNA Primer/Template combination
How it was run: (§3)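 Single-turnover rapid-quench at 25°C in Tris-HCl pH 7.8/NaCl/MgSO4 buffer, with enzyme in excess: 250 nM wild-type or M184V RT and 50 nM 5′-32P-labeled DNA/DNA or DNA/RNA primer/template. The incoming nucleotide concentration was varied. Products were resolved by urea-PAGE and phosphorimaged. First-phase rates were fitted to kobs = kpol[S]/(Kd+[S]), and efficiency was taken as kpol/Kd.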

[9] = target: Human immunodeficiency virus type 1 reverse transcriptase (Human immunodeficiency virus 1) (UniProt Q72547); assay: Ratio of Kpol/Kd for DNA-dependent DNA polymerase activity of HIV 1 reverse transcriptase assessed as incorporation of 4-EdTMP by burst assay using DNA/DNA Primer/Template combination; how it was run: as §3
[10] = test system: Human immunodeficiency virus type 1 reverse transcriptase (Human immunodeficiency virus 1), Q72547 [M184V]; assay: Ratio of Kpol/Kd for RNA-dependent DNA polymerase activity of HIV 1 reverse transcriptase M184V mutant assessed as incorporation of 4-EdTMP by burst assay using RNA/DNA Primer/Template combination; how it was run: as §3
[11] = target: Human immunodeficiency virus type 1 reverse transcriptase (Human immunodeficiency virus 1) (UniProt Q72547); assay: Ratio of Kpol/Kd for RNA-dependent DNA polymerase activity of HIV 1 reverse transcriptase assessed as incorporation of 4-EdTMP by burst assay using RNA/DNA Primer/Template combination; how it was run: as §3
[12] = test system: Human immunodeficiency virus type 1 reverse transcriptase (Human immunodeficiency virus 1), Q72547 [M184V]; assay: (§4) Selectivity index, ratio of Kpol/Kd for DNA-dependent DNA polymerase activity of HIV 1 reverse transcriptase M184V mutant assessed as incorporation of dTMP to Kpol/Kd for DNA-dependent DNA polymerase activity of HIV 1 reverse transcriptase reverse transcriptase M184V mutant assessed as incorporation of Ed4TMP
How it was run: (§5)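 Selectivity factor: the single-turnover incorporation efficiency (kpol/Kd) for dTTP divided by that for the analogue triphosphate. Both used the same RT (wild type or M184V) and the same primer/template, DNA/DNA or DNA/RNA. Kd and kpol came from hyperbolic fits of first-phase rates against nucleotide concentration, with 250 nM RT over 50 nM labeled P/T at 25°C.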

[13] = target: Human immunodeficiency virus type 1 reverse transcriptase (Human immunodeficiency virus 1) (UniProt Q72547); assay: Selectivity index, ratio of Kpol/Kd for DNA-dependent DNA polymerase activity of HIV 1 reverse transcriptase assessed as incorporation of dTMP to Kpol/Kd for DNA-dependent DNA polymerase activity of HIV 1 reverse transcriptase reverse transcriptase assessed as incorporation of Ed4TMP; how it was run: as §5
[14] = test system: Human immunodeficiency virus type 1 reverse transcriptase (Human immunodeficiency virus 1), Q72547 [M184V]; assay: as §4, with “RNA-dependent” for “DNA-dependent”; how it was run: as §5
[15] = target: Human immunodeficiency virus type 1 reverse transcriptase (Human immunodeficiency virus 1) (UniProt Q72547); assay: Selectivity index, ratio of Kpol/Kd for RNA-dependent DNA polymerase activity of HIV 1 reverse transcriptase assessed as incorporation of dTMP to Kpol/Kd for RNA-dependent DNA polymerase activity of HIV 1 reverse transcriptase reverse transcriptase assessed as incorporation of Ed4TMP; how it was run: as §5
[16] = target: T2, Human immunodeficiency virus type 1 reverse transcriptase; assay: Inhibition of RNA-dependent DNA polymerase activity of HIV 1 reverse transcriptase M184V mutant assessed as incorporation of 4-EdTMP by single-turnover assay using RNA/DNA Primer/Template combination
[17] = target: T2, Human immunodeficiency virus type 1 reverse transcriptase; assay: Inhibition of RNA-dependent DNA polymerase activity of HIV 1 reverse transcriptase M184V mutant assessed as incorporation of d4TMP by burst assay using RNA/DNA Primer/Template combination
[18] = target: T1, Human immunodeficiency virus type 1 reverse transcriptase; assay: Inhibition of RNA-dependent DNA polymerase activity of HIV 1 reverse transcriptase assessed as incorporation of d4TMP by burst assay using RNA/DNA Primer/Template combination
[19] = target: T2, Human immunodeficiency virus type 1 reverse transcriptase; assay: Inhibition of DNA-dependent DNA polymerase activity of HIV 1 reverse transcriptase M184V mutant assessed as incorporation of d4TMP by burst assay using DNA/DNA Primer/Template combination
[20] = target: T1, Human immunodeficiency virus type 1 reverse transcriptase; assay: Inhibition of DNA-dependent DNA polymerase activity of HIV 1 reverse transcriptase assessed as incorporation of d4TMP by burst assay using DNA/DNA Primer/Template combination
[21] = target: T2, Human immunodeficiency virus type 1 reverse transcriptase; assay: Inhibition of RNA-dependent DNA polymerase activity of HIV 1 reverse transcriptase M184V mutant assessed as incorporation of dTMP by burst assay using RNA/DNA Primer/Template combination
How it was run: (§6)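 Pre-steady-state burst assay by rapid chemical quench at 25°C. Wild-type or M184V HIV-1 RT was preincubated with 5′-32P-labelled primer annealed to a DNA or RNA template. Final conditions were 100 nM enzyme, 300 nM P/T, and 1 mM nucleotide in 50 mM Tris-HCl pH 7.8 with 50 mM NaCl and MgSO4. Reactions were quenched with EDTA and products resolved by urea-PAGE with phosphorimaging. Data were fitted to the burst equation to give amplitude, kob and kss.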

[22] = target: T1, Human immunodeficiency virus type 1 reverse transcriptase; assay: Inhibition of RNA-dependent DNA polymerase activity of HIV 1 reverse transcriptase assessed as incorporation of dTMP by burst assay using RNA/DNA Primer/Template combination; how it was run: as §6
[23] = target: T2, Human immunodeficiency virus type 1 reverse transcriptase; assay: Inhibition of DNA-dependent DNA polymerase activity of HIV 1 reverse transcriptase M184V mutant assessed as incorporation of dTMP by burst assay using DNA/DNA Primer/Template combination; how it was run: as §6
[24] = target: T1, Human immunodeficiency virus type 1 reverse transcriptase; assay: Inhibition of DNA-dependent DNA polymerase activity of HIV 1 reverse transcriptase assessed as incorporation of dTMP by burst assay using DNA/DNA Primer/Template combination; how it was run: as §6
[25] = test system: Human immunodeficiency virus type 1 reverse transcriptase (Human immunodeficiency virus 1), Q72547 [M184V]; assay: Activity of DNA-dependent DNA polymerase activity of HIV 1 reverse transcriptase M184V mutant assessed as incorporation of dTMP by burst assay using DNA/DNA Primer/Template combination; how it was run: as §2
[26] = target: Human immunodeficiency virus type 1 reverse transcriptase (Human immunodeficiency virus 1) (UniProt Q72547); assay: Activity of DNA-dependent DNA polymerase activity of HIV 1 reverse transcriptase assessed as incorporation of dTMP by burst assay using DNA/DNA Primer/Template combination; how it was run: as §2
[27] = test system: Human immunodeficiency virus type 1 reverse transcriptase (Human immunodeficiency virus 1), Q72547 [M184V]; assay: Activity of RNA-dependent DNA polymerase activity of HIV 1 reverse transcriptase M184V mutant assessed as incorporation of dTMP by burst assay using RNA/DNA Primer/Template combination; how it was run: as §6
[28] = target: Human immunodeficiency virus type 1 reverse transcriptase (Human immunodeficiency virus 1) (UniProt Q72547); assay: Activity of RNA-dependent DNA polymerase activity of HIV 1 reverse transcriptase assessed as incorporation of dTMP by burst assay using RNA/DNA Primer/Template combination; how it was run: as §2
[29] = test system: Human immunodeficiency virus type 1 reverse transcriptase (Human immunodeficiency virus 1), Q72547 [M184V]; assay: Ratio of Kpol/Kd for DNA-dependent DNA polymerase activity of HIV 1 reverse transcriptase M184V mutant assessed as incorporation of dTMP by burst assay using DNA/DNA Primer/Template combination
How it was run: (§7)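 Single-turnover rapid-quench assay at 25°C, Tris-HCl pH 7.8 and NaCl. Enzyme (250 nM wild-type or M184V RT) was in excess over 5′-32P-labelled DNA/DNA or DNA/RNA P/T (50 nM), with the nucleotide triphosphate concentration varied. First-phase observed rates were fitted to kobs = kpol[S]/(Kd + [S]) to obtain Kd and kpol. Incorporation efficiency was taken as kpol/Kd.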

[30] = target: Human immunodeficiency virus type 1 reverse transcriptase (Human immunodeficiency virus 1) (UniProt Q72547); assay: Ratio of Kpol/Kd for DNA-dependent DNA polymerase activity of HIV 1 reverse transcriptase assessed as incorporation of dTMP by burst assay using DNA/DNA Primer/Template combination; how it was run: as §7
[31] = test system: Human immunodeficiency virus type 1 reverse transcriptase (Human immunodeficiency virus 1), Q72547 [M184V]; assay: Ratio of Kpol/Kd for RNA-dependent DNA polymerase activity of HIV 1 reverse transcriptase M184V mutant assessed as incorporation of dTMP by burst assay using RNA/DNA Primer/Template combination; how it was run: as §7
[32] = target: Human immunodeficiency virus type 1 reverse transcriptase (Human immunodeficiency virus 1) (UniProt Q72547); assay: Ratio of Kpol/Kd for RNA-dependent DNA polymerase activity of HIV 1 reverse transcriptase assessed as incorporation of dTMP by burst assay using RNA/DNA Primer/Template combination; how it was run: as §7

SMILES: C#C[C@@]1(COP(=O)(O)OP(=O)(O)OP(=O)(O)O)C=C[C@H](n2cc(C)c(=O)[nH]c2=O)O1
- Kd [1]: 11.4 µM
- Kd [2]: 168 µM
- Kd [3]: 15.8 µM
- Activity [4]: 18.9 s⁻¹
- Activity [5]: 12.1 s⁻¹
- Activity [6]: 9.7 s⁻¹
- Activity [7]: 11.7 s⁻¹
- Ratio [8]: 0.11 µM⁻¹ s⁻¹
- Ratio [9]: 0.77 µM⁻¹ s⁻¹
- Ratio [10]: 0.22 µM⁻¹ s⁻¹
- Ratio [11]: 1 µM⁻¹ s⁻¹
- Ratio [12]: 2.8
- Ratio [13]: 1.9
- Ratio [14]: 1.3
- Ratio [15]: 0.97
- Kd [16]: 43.4 µM

SMILES: Cc1cn([C@H]2C=C[C@@H](COP(=O)(O)OP(=O)(O)OP(=O)(O)O)O2)c(=O)[nH]c1=O [STAVUDINE TRIPHOSPHATE]
- Kd [17]: 232 µM
- Kd [18]: 40.8 µM
- Kd [19]: 605 µM
- Kd [20]: 48 µM

SMILES: Cc1cn([C@H]2C[C@H](O)[C@@H](COP(=O)(O)OP(=O)(O)OP(=O)(O)O)O2)c(=O)[nH]c1=O [DEOXYTHYMIDINE_TRIPHOSPHATE]
- Kd [21]: 144 µM
- Kd [22]: 67.1 µM
- Kd [23]: 73.2 µM
- Kd [24]: 15.4 µM
- Activity [25]: 22.4 s⁻¹
- Activity [26]: 22.6 s⁻¹
- Activity [27]: 41.7 s⁻¹
- Activity [28]: 65 s⁻¹
- Ratio [29]: 0.31 µM⁻¹ s⁻¹
- Ratio [30]: 1.47 µM⁻¹ s⁻¹
- Ratio [31]: 0.29 µM⁻¹ s⁻¹
- Ratio [32]: 0.97 µM⁻¹ s⁻¹
